# Measured values collected from several papers.
# Protocols differ between the studies behind these lines.
# Cell line: MCF-10A
# Effect on: cell growth or viability
Compound,method,time,IC50
CN(C)C(=S)[N-]N=C(c1ccccn1)c1ccccn1.[O]=[V+]=[O],MTT,48 h,19.2 µM
CCOC(=O)c1c(C)nc2ccc(-c3ccc(OCc4ccccc4)c(F)c3)cc2c1O,MTT,48 h,> 100 µM
Cc1ccc(S(=O)(=O)n2cc(/C=N/NC(=O)c3ccc(C)c(F)c3)c3ccccc32)cc1,MTT,48 h,> 50 µM
CO[C@H]1[C@H](O[C@H]([C@H]2O[C@@H](n3ccc(=O)[nH]c3=O)[C@H](O)[C@@H]2O)[C@H](NCCCNC(=O)[C@@H](NC(=O)[C@@H](NC(=O)N[C@H](C(=O)O)C(C)C)[C@@H]2CCN=C(N)N2)[C@@H](OC(=O)CCCCCCCCCCCCN(O)C(=N)N)C(C)C)C(=O)O)O[C@H](CN)[C@H]1O,WST-1,,> 35 µM
CCOC(=O)c1c(C)nc2ccc(-c3ccc(F)cc3)cc2c1O,MTT,48 h,> 100 µM
Cc1ccc(S(=O)(=O)n2cc(/C=N/NC(=O)c3cccc4ccccc34)c3ccccc32)cc1,MTT,48 h,> 50 µM
CC(=O)O[C@H]1C(=O)[C@@]2(C)[C@H]([C@H](OC(=O)c3ccccc3)[C@]3(O)C[C@H](OC(=O)[C@H](O)[C@@H](NC(=O)c4ccccc4)c4ccccc4)C(C)=C1C3(C)C)[C@]1(OC(C)=O)CO[C@@H]1C[C@@H]2O,MTT,48 h,> 100 µM
CO[C@H]1[C@H](O[C@H]([C@H]2O[C@@H](n3ccc(=O)[nH]c3=O)[C@H](O)[C@@H]2O)[C@H](NCCCNC(=O)[C@@H](NC(=O)[C@@H](NC(=O)N[C@H](C(=O)O)C(C)C)[C@@H]2CCN=C(N)N2)[C@@H](O)C(C)C)C(=O)O)O[C@H](CN)[C@H]1O,WST-1,,> 35 µM
CC(C)Cc1ccc([C@H](C)C(=O)O)cc1,SRB,72 h,435 µM
CCOC(=O)c1c(C)nc2ccc(-c3ccc(F)c(F)c3)cc2c1O,MTT,48 h,> 100 µM
COc1ccc(C(=O)N/N=C/c2cn(S(=O)(=O)c3ccc(C)cc3)c3ccccc23)cc1,MTT,48 h,> 50 µM
